Data published in ChEMBL document CHEMBL1155916, “Fluorinated phenylcyclopropylamines. Part 5: Effects of electron-withdrawing or -donating aryl substituents on the inhibition of monoamine oxidases A and B by 2-aryl-2-fluoro-cyclopropylamines” (Bioorg Med Chem, 2008).

Assays:
[1] = target: T1, Amine oxidase [flavin-containing] A (Homo sapiens, UniProt P21397); test: Inhibition of human recombinant MAOA
T1 sequence (P21397 whole entry): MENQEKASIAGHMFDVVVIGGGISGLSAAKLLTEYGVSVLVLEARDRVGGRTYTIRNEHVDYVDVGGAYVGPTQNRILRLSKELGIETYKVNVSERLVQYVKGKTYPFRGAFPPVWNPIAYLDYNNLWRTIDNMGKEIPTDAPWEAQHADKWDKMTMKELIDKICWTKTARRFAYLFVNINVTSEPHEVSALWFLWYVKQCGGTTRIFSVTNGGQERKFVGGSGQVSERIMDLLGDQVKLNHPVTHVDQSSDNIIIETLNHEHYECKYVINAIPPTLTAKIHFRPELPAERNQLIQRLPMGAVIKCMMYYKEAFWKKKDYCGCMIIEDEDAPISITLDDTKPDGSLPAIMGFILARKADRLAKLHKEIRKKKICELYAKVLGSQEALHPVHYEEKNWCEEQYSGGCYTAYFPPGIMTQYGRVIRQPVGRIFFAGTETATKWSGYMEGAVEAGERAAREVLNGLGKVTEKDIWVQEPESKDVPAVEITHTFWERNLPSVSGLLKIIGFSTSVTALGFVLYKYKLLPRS
In short: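 Recombinant human mitochondrial MAO A, desalted into 50 mM K phosphate pH 7.2 with 0.8% octyl-glucoside. Enzyme (4.4 µg) preincubated 10 min at 10 °C with varying inhibitor concentrations (DMSO) in substrate-free mix: 50 mM K phosphate pH 7.2, 0.5% reduced Triton X-100, 6% DMSO.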

[2] = target: T2, Amine oxidase [copper-containing] 3 (Rattus norvegicus, UniProt O08590); test: Inhibition of rat CAO
T2 sequence (O08590 whole entry): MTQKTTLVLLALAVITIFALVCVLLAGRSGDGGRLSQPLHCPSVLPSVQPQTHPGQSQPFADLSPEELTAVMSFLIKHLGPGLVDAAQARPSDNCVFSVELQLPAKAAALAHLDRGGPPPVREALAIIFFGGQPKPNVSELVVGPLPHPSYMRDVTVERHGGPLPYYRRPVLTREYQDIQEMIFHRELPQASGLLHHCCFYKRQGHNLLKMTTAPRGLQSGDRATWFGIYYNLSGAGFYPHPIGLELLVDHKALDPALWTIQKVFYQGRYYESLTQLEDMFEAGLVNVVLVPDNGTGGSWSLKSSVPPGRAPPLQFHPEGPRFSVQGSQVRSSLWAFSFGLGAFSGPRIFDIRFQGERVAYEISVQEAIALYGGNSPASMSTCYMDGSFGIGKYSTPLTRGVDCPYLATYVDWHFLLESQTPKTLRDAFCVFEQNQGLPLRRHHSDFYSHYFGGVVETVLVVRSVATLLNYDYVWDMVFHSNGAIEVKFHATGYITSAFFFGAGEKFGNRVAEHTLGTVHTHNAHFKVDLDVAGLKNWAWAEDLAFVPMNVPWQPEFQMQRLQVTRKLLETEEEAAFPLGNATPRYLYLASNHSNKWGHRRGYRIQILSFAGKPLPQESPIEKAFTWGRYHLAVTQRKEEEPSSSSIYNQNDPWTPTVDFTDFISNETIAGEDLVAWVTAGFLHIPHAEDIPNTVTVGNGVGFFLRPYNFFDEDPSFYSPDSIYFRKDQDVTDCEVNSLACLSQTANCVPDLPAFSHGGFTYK

[3] = organism: Homo sapiens; test: Selectivity for human recombinant MAOA over human recombinant MAOB
[4] = Inhibition of tyramine oxidase
[5] = organism: Homo sapiens; test: Selectivity for human recombinant MAOB over human recombinant MAOA
[6] = target: T3, Amine oxidase [flavin-containing] B (Homo sapiens, UniProt P27338); test: Inhibition of human recombinant MAOB
T3 sequence (P27338 whole entry): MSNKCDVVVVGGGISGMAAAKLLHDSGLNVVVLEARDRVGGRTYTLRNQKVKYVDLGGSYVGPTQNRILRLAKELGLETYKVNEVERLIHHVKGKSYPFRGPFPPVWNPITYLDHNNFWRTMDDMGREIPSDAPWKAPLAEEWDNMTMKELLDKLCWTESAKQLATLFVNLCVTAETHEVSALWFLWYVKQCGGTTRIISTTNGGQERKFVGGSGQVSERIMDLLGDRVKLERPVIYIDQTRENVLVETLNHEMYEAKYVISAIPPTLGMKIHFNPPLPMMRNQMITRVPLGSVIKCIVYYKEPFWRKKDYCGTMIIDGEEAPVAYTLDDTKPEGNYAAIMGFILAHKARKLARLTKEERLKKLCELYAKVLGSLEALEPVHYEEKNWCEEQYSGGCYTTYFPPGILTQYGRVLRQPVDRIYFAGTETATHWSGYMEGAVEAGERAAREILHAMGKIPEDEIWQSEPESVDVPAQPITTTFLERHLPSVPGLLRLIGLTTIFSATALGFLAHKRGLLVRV
In short: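 Recombinant human mitochondrial MAO B was gel-filtered into 50 mM K phosphate pH 7.2 with 0.8% octyl-glucoside. Enzyme (7.0 µg) was held 10 min at 10 °C with varying inhibitor concentrations (DMSO) in 0.1 M K phosphate pH 7.2, 6% DMSO, without substrate. The reaction was started with 1 mM benzylamine, and benzaldehyde formation was read at 250 nm at 25 °C.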

[7] = Dissociation constant, pKa by titrimetric method; format: physicochemical
In short: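 Titration in 0.1 M KNO₃ at 21 °C.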

[8] = organism: Homo sapiens; test: Selectivity for human recombinant MAOA over human recombinant MAOB
[9] = Lipophilicity, log D at pH 7.4; format: physicochemical; details: buffer

| Structure (SMILES) | IC50 ([1]; read-out: IC50) [µM] | Ratio IC50 [5] | IC50 [6] [µM] | pKa [7] | Ratio IC50 [8] | logD [9] | other results |
| --- | --- | --- | --- | --- | --- | --- | --- |
| COc1ccc(/C(=C\F)CN)cc1OC |  |  |  |  |  |  | Ki [1]: 231 µM; IC50 [2]: 0.006 µM; Ratio Ki [3]: 100 |
| NC[C@@]1(c2ccccc2)C[C@@H]1F | 320 |  |  |  |  |  | IC50 [4]: 12 µM |
| N[C@@H]1C[C@]1(F)c1ccc(F)cc1 (relative stereo) | 270 |  | 10 | 6.88 | 27 | 2.14 |  |
| N[C@H]1C[C@]1(F)c1ccc(F)cc1 (relative stereo) | 3.6 | 1.4 | 4.9 | 7.31 |  | 1.6 |  |
| Cc1ccc([C@@]2(F)C[C@H]2N)cc1 (relative stereo) | 230 |  | 30 | 7.04 | 7.7 |  |  |
| N[C@H]1C[C@]1(F)c1ccccc1 (relative stereo) | 12 |  | 6.4 |  | 2 | 1.53 |  |
| N[C@@H]1C[C@]1(F)c1ccc(Cl)cc1 (relative stereo) | 89 |  | 4.8 | 6.81 | 18.5 | 2.66 |  |
| N[C@@H]1C[C@@H]1c1ccccc1 (relative stereo) |  |  |  | 8.47 |  | 1.41 |  |
| N[C@H]1C[C@]1(F)c1ccc(C(F)(F)F)cc1 (relative stereo) | 0.8 | 6.8 | 5.4 | 7 |  | 2.66 |  |
| Cc1ccc([C@@]2(F)C[C@@H]2N)cc1 (relative stereo) | 13 | 1 | 13 | 7.41 |  | 1.83 |  |
| N[C@@]1(c2ccccc2)C[C@@H]1F (relative stereo) |  | 100 |  |  |  |  |  |

Second part, led by results:

| IC50 ([1]; read-out: IC50) [µM] | Ratio IC50 [5] | IC50 [6] [µM] | pKa [7] | Ratio IC50 [8] | logD [9] | Structure (SMILES) | other results |
| --- | --- | --- | --- | --- | --- | --- | --- |
| 10 | 2 | 20 | 5.8 |  |  | N[C@]1(c2ccccc2)C[C@]1(F)c1ccccc1 (racemic) |  |
| 76 |  | 7.1 | 6.6 | 10.7 | 3.13 | N[C@@H]1C[C@]1(F)c1ccc(C(F)(F)F)cc1 (relative stereo) |  |
| 14 |  | 5.1 | 7.5 | 2.8 |  | COc1ccc([C@@]2(F)C[C@@H]2N)cc1 (relative stereo) |  |
| 1.6 | 2.3 | 3.7 | 7.19 |  | 2.23 | N[C@H]1C[C@]1(F)c1ccc(Cl)cc1 (relative stereo) |  |
|  |  | 18 |  |  |  | COc1ccc([C@@]2(F)C[C@H]2N)cc1 (relative stereo) | Activity ([1]; human): Not Active |
| 47 | 4.9 | 230 | 7.4 |  | 0.58 | COc1ccc([C@@]2(F)C[C@@H]2N)cc1OC (relative stereo) |  |
|  |  | 470 |  |  |  | COc1ccc([C@@]2(F)C[C@H]2N)cc1OC (relative stereo) | IC50 [1]: Not Active |
| 65 |  | 19 |  | 3.4 | 1.78 | N[C@@H]1C[C@]1(F)c1ccccc1 (stereo in doubt) |  |
